# In ChEMBL document CHEMBL1123133, “1H-2-Benzopyran-1-one derivatives, microbial products with pharmacological activity. Conversion into orally active derivatives with antiinflammatory and antiulcer activities” (J Med Chem, 1985):
# What was measured:
# [1] = Solubility in phosphate buffer, tested as a HCl salt; assay type: physicochemical
# In short: (§1)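 HCl salts suspended in excess in water or 10 mM phosphate buffer pH 7.5, sonicated 10 min at 20 °C to saturation, centrifuged; supernatant quantified by HPLC.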
# Rattus norvegicus [2] = assay: Gastroprotective activity as % protection against stress ulcers in 5 rats after an oral dose of 100 mg/kg; assay type: functional
# In short: (§2)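 Stress ulcer by restraint and water immersion: male Wistar rats (160–180 g), fasted 24 h, given test compound po or ip as HCl salt in aqueous glycerin/HCO-60 formulation (1/12/0.05 by weight). Vehicle-only controls. After 1 h, restrained in net cage and immersed in 21 °C water for 6 h. Percent ulcer inhibition calculated; five rats per dose.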
# Rattus norvegicus [3] = assay: % recovery of the compound, compound 1 and compound 6a from whole blood of 7 wistar rats after an oral dose of the compound; assay type: ADME, organism-based; details: in vivo
# Rattus norvegicus [4] = assay: Concentration 6c detected in blood of rat 1 hr after an oral dose of 200 mg/kg of the compound; assay type: ADME, organism-based; set-up: dose 200 mg/kg, route oral; details: in vivo
# In short: (§3)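 Male Wistar rats (120–160 g, 5–7 per group) fasted 24 h, then given 200 mg/kg orally as the HCl salt in a glycerin/HCO-60 formulation (drug/glycerin/HCO-60 1/12/0.05 by weight) in aqueous solution. At 1 or 3 h, jugular blood was citrated and plasma was ethanol-deproteinized, then analysed by reverse-phase HPLC at 254 nm. Values were recovery-corrected from blood spiked at 50 μg/mL and are means of 6–7 rats.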
# Rattus norvegicus [5] = assay: Gastroprotective activity as % protection against stress ulcers in 5 rats after an intraperitoneal dose of 25 mg/kg; assay type: functional; in short: as §2
# [6] = Lipid solubility measured as chloroform-water partition coefficient; assay type: physicochemical
# In short: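 Partition between chloroform and 10 mM phosphate buffer pH 7.5 (1:1 volume); drug at 1 mg/mL initially in aqueous phase, shaken 20 min at 20 °C, centrifuged, both phases quantified by HPLC. HCl salts used.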
# Rattus norvegicus [7] = assay: Gastroprotective activity as % protection against stress ulcers in 5 rats after an intraperitoneal dose of 12.5 mg/kg; assay type: functional; in short: as §2
# Rattus norvegicus [8] = assay: Concentration 6c detected in blood of rat 3 hr after an oral dose of 200 mg/kg of the compound; assay type: ADME, organism-based; set-up: dose 200 mg/kg, route oral; details: in vivo; in short: as §3
# Rattus norvegicus [9] = assay: Gastroprotective activity as % protection against stress ulcers in 5 rats after an oral dose of 12.5 mg/kg; assay type: functional; in short: as §2
# Rattus norvegicus [10] = assay: Antiinflammatory activity evaluated as Minimum effective oral dose that inhibits carrageenan paw edema in rat; assay type: functional
# [11] = Solubility in water, tested as a HCl salt; assay type: physicochemical; details: read-out: S; in short: as §1
# [12] = Acute toxicity evaluated as oral lethal dose in rat; assay type: organism-based; details: in vivo
# In short: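 Oral dosing of male Wistar rats (120-140 g), given as HCl salt; LD50 derived from mortality over 7 days.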
# Rattus norvegicus [13] = assay: Concentration 5c detected in blood of rat 1 hr after an oral dose of 200 mg/kg of the compound; assay type: ADME, organism-based; set-up: dose 200 mg/kg, route oral; details: in vivo; in short: as §3
# Rattus norvegicus [14] = assay: Gastroprotective activity as % protection against stress ulcers in 5 rats after an oral dose of 50 mg/kg; assay type: functional; in short: as §2
# Rattus norvegicus [15] = assay: Gastroprotective activity as % protection against stress ulcers in 5 rats after an intraperitoneal dose of 50 mg/kg; assay type: functional; in short: as §2
# Cavia porcellus = assay: Antiinflammatory activity evaluated as Minimum effective oral dose that inhibits dextran UV erythema in guinea pig; assay type: functional
# Rattus norvegicus [16] = assay: Antiinflammatory activity evaluated as Minimum effective oral dose that inhibits bradykinin paw edema in rat; assay type: functional
# Rattus norvegicus [17] = assay: Gastroprotective activity as % protection against stress ulcers in 5 rats after an oral dose of 25 mg/kg; assay type: functional; in short: as §2
# Rattus norvegicus [18] = assay: Antiinflammatory activity evaluated as Minimum effective oral dose that inhibits dextran paw edema in rat; assay type: functional
# Rattus norvegicus [19] = assay: Antiinflammatory activity evaluated as Minimum effective oral dose that inhibits adjuvant arthritis in rats; assay type: functional
# In short: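 Adjuvant arthritis: male Sprague-Dawley rats (180–200 g), 8–10 per group, injected in right hind paw with Mycobacterium butyricum powder in corn oil (0.6 mg/0.1 mL). Oral dosing started 1 h after adjuvant, then daily for 18 days; observed 28 days. Minimum effective dose recorded.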
# Rattus norvegicus [20] = assay: Concentration 5c detected in blood of rat 3 hr after an oral dose of 200 mg/kg of the compound; assay type: ADME, organism-based; set-up: dose 200 mg/kg, route oral; details: in vivo; in short: as §3
# Rattus norvegicus [21] = assay: Concentration 5b detected in blood of rat 3 hr after an oral dose of 200 mg/kg of the compound; assay type: ADME, organism-based; set-up: dose 200 mg/kg, route oral; details: in vivo
# In short: (§4)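 Male Wistar rats (120–160 g), 5–7 per group, fasted 24 h, given 200 mg/kg orally as aqueous HCl salt formulation (drug/glycerin/HCO-60 1/12/0.05 by weight). Jugular blood taken under ether at 1 or 3 h into citric acid; plasma deproteinized with ethanol (acetone for 5d) and analysed by C18 HPLC at 254 nm. Values recovery-corrected, mean of 6–7 rats.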
# Rattus norvegicus [22] = assay: Concentration 5b detected in blood of rat 1 hr after an oral dose of 200 mg/kg of the compound; assay type: ADME, organism-based; set-up: dose 200 mg/kg, route oral; details: in vivo; in short: as §4
# Rattus norvegicus [23] = assay: Concentration 5a detected in blood of rat 3 hr after an oral dose of 200 mg/kg of the compound; assay type: ADME, organism-based; set-up: dose 200 mg/kg, route oral; details: in vivo; in short: as §4
# Rattus norvegicus [24] = assay: Concentration 6a detected in blood of rat 3 hr after an oral dose of 200 mg/kg of the compound; assay type: ADME, organism-based; set-up: dose 200 mg/kg, route oral; details: in vivo; in short: as §4
# Rattus norvegicus [25] = assay: Concentration 5a detected in blood of rat 1 hr after an oral dose of 200 mg/kg of the compound; assay type: ADME, organism-based; set-up: dose 200 mg/kg, route oral; details: in vivo; in short: as §4
# Rattus norvegicus [26] = assay: Concentration 6a detected in blood of rat 1 hr after an oral dose of 200 mg/kg of the compound; assay type: ADME, organism-based; set-up: dose 200 mg/kg, route oral; details: in vivo; in short: as §4
# Rattus norvegicus [27] = assay: % recovery 1 and compound 6a from whole blood of 7 wistar rats after an oral dose of the compound; assay type: ADME, organism-based; details: in vivo
# Rattus norvegicus [28] = assay: Concentration 6f detected in blood of rat 3 hr after an oral dose of 200 mg/kg; ND is Not Detected; assay type: ADME, organism-based; set-up: dose 200 mg/kg, route oral; details: in vivo; in short: as §4
# Rattus norvegicus [29] = assay: Concentration 5f detected in blood of rat 1 hr after an oral dose of 200 mg/kg of the compound; ND is Not Detected; assay type: ADME, organism-based; set-up: dose 200 mg/kg, route oral; details: in vivo; in short: as §4
# Rattus norvegicus [30] = assay: Concentration 6f detected in blood of rat 1 hr after an oral dose of 200 mg/kg; ND is Not Detected; assay type: ADME, organism-based; set-up: dose 200 mg/kg, route oral; details: in vivo; in short: as §4
# Rattus norvegicus [31] = assay: Concentration 1 detected in blood of rat 3 hr after an oral dose of 200 mg/kg; ND is Not Detected; assay type: ADME, organism-based; set-up: dose 200 mg/kg, route oral; details: in vivo; in short: as §4
# Rattus norvegicus [32] = assay: Concentration 1 detected in blood of rat 1 hr after an oral dose of 200 mg/kg; ND is Not Detected; assay type: ADME, organism-based; set-up: dose 200 mg/kg, route oral; details: in vivo; in short: as §4
# Rattus norvegicus [33] = assay: Concentration 5f detected in blood of rat 3 hr after an oral dose of 200 mg/kg; ND is Not Detected; assay type: ADME, organism-based; set-up: dose 200 mg/kg, route oral; details: in vivo; in short: as §4
# Rattus norvegicus [34] = assay: Concentration 1 detected in blood of rat 3 hr after an oral dose of 200 mg/kg; ND is Not Detected.; assay type: ADME, organism-based; set-up: dose 200 mg/kg, route oral; details: in vivo; in short: as §4
# Rattus norvegicus [35] = assay: Concentration 6d detected in blood of rat 1 hr after an oral dose of 200 mg/kg of the compound; assay type: ADME, organism-based; set-up: dose 200 mg/kg, route oral; details: in vivo; in short: as §4
# Rattus norvegicus [36] = assay: Concentration 5d detected in blood of rat 3 hr after an oral dose of 200 mg/kg of the compound; assay type: ADME, organism-based; set-up: dose 200 mg/kg, route oral; details: in vivo; in short: as §4
# Rattus norvegicus [37] = assay: Concentration 5d detected in blood of rat 1 hr after an oral dose of 200 mg/kg of the compound; assay type: ADME, organism-based; set-up: dose 200 mg/kg, route oral; details: in vivo; in short: as §4
# Rattus norvegicus [38] = assay: Concentration 6d detected in blood of rat 3 hr after an oral dose of 200 mg/kg of the compound; assay type: ADME, organism-based; set-up: dose 200 mg/kg, route oral; details: in vivo; in short: as §4
solubility [1],solubility [11],SMILES,Protection (Rattus norvegicus [2]),Recovery (Rattus norvegicus [3]),Protection (Rattus norvegicus [5]),P [6],Protection (Rattus norvegicus [7]),Protection (Rattus norvegicus [9]),ED50 (Rattus norvegicus [10]),LD50 [12],Protection (Rattus norvegicus [14]),Protection (Rattus norvegicus [15]),ED50 (Cavia porcellus),ED50 (Rattus norvegicus [16]),Protection (Rattus norvegicus [17]),ED50 (Rattus norvegicus [18]),EDmin (Rattus norvegicus [19]),also measured
990 µg/mL,1500 µg/mL,CNC1CC(=O)OC1C(O)C(=O)NC(CC(C)C)C1Cc2cccc(O)c2C(=O)O1 (stereo not given),66%,,33%,3750,,17%,,,56%,56%,,,11%,,,Concentration (Rattus norvegicus [23]): 1200 ng/mL; Concentration (Rattus norvegicus [24]): 1100 ng/mL; Concentration (Rattus norvegicus [25]): 3800 ng/mL; Concentration (Rattus norvegicus [26]): 3100 ng/mL; Recovery (Rattus norvegicus [27]): 50%
,,CNc1ccccc1,,,,> 19,,,,,,,,,,,,
5 µg/mL,1600 µg/mL,CCCCCCNC1CC(=O)OC1C(O)C(=O)NC(CC(C)C)C1Cc2cccc(O)c2C(=O)O1 (stereo not given),44%,80%,17%,3000,,,,,44%,11%,,,11%,,,Concentration (Rattus norvegicus [28]): Not detected; Concentration (Rattus norvegicus [29]): Not detected; Concentration (Rattus norvegicus [30]): Not detected; Concentration (Rattus norvegicus [31]): Not detected; Concentration (Rattus norvegicus [32]): Not detected; Concentration (Rattus norvegicus [33]): Not detected
370 µg/mL,100000 µg/mL,CCCCNC1CC(=O)OC1C(O)C(=O)NC(CC(C)C)C1Cc2cccc(O)c2C(=O)O1 (stereo not given),89%,30%,44%,1700,,17%,,,66%,89%,,,33%,,,Concentration (Rattus norvegicus [34]): Not detected; Concentration (Rattus norvegicus [35]): 2000 ng/mL; Concentration (Rattus norvegicus [36]): 2300 ng/mL; Concentration (Rattus norvegicus [37]): 2300 ng/mL; Concentration (Rattus norvegicus [38]): 1800 ng/mL

SMILES,solubility [1],solubility [11],Protection (Rattus norvegicus [2]),Recovery (Rattus norvegicus [3]),Protection (Rattus norvegicus [5]),P [6],Protection (Rattus norvegicus [7]),Protection (Rattus norvegicus [9]),ED50 (Rattus norvegicus [10]),LD50 [12],Protection (Rattus norvegicus [14]),Protection (Rattus norvegicus [15]),ED50 (Cavia porcellus),ED50 (Rattus norvegicus [16]),Protection (Rattus norvegicus [17]),ED50 (Rattus norvegicus [18]),EDmin (Rattus norvegicus [19]),also measured
CCCNC1CC(=O)OC1C(O)C(=O)NC(CC(C)C)C1Cc2cccc(O)c2C(=O)O1 (stereo not given),1600 µg/mL,> 100000 µg/mL,100%,40%,66%,260,44%,17%,124 mg/kg,1080 mg/kg,94%,89%,12 mg/kg,69 mg/kg,78%,43 mg/kg,15 mg/kg,Concentration (Rattus norvegicus [4]): 6400 ng/mL; Concentration (Rattus norvegicus [8]): 3400 ng/mL; Concentration (Rattus norvegicus [13]): 14200 ng/mL; Concentration (Rattus norvegicus [20]): 3400 ng/mL
CCNC1CC(=O)OC1C(O)C(=O)NC(CC(C)C)C1Cc2cccc(O)c2C(=O)O1 (stereo not given),11000 µg/mL,> 100000 µg/mL,89%,20%,76%,43,66%,33%,> 200 mg/kg,1250 mg/kg,78%,100%,13 mg/kg,182 mg/kg,56%,47 mg/kg,20 mg/kg,Concentration (Rattus norvegicus [21]): 8300 ng/mL; Concentration (Rattus norvegicus [22]): 17500 ng/mL
